The record followed here is ChEMBL document CHEMBL1134548, “Disabling erbB receptors with rationally designed exocyclic mimetics of antibodies: structure-function analysis” (J Med Chem, 2001).

Positions of bridges follow the written chain, without caps; N, C: chain ends. Residues, ends and D or L forms follow the SMILES beside them.

For orientation: Inhibition means the share of the control response that was lost under treatment. What is called Kd is the free concentration of one partner at which half of the binding sites on the other are occupied at equilibrium, for simple one-to-one binding.

Data set [1] deals with T1, Receptor tyrosine-protein kinase erbB-2 (Homo sapiens, UniProt P04626). In words: Kinetic constant for peptide inhibitor binding to HER2 receptor. Put shortly: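 Surface plasmon resonance at 25 °C. HER2 ectodomain–human IgG Fc fusion was amine-coupled (EDC/NHS, 40 ng/mL in 10 mM NaOAc pH 5.0) to 3500 RU, with a blank reference surface. Peptides were flowed at variable concentrations at 20 µL/min, with 240 s association and 300 s dissociation. Signals were reference- and buffer-subtracted, and kon, koff and KD (koff/kon) were fitted to a pseudo-first-order model.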

The nature of data set [2]: Solubility in the PBS buffer at 1 mg/mL; Limited solubility. Type of data set: physicochemical.
Data set [3] in a line: Inhibition of T6-17 cell proliferation. Format: functional, Mus musculus. On the set-up: concentration or dose not given beside the values. The method in brief:
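T6-17 cells (NIH3T3 engineered to overexpress human HER2) seeded overnight at 1000/well in DMEM with 10% FBS, then cultured 48 h in fresh medium with peptide at 1 µg/mL. MTT (5 mg/mL in PBS) added, 2 h at 37 °C. SDS/DMF extraction buffer (pH 4.7) added, overnight at 37 °C, then OD 600 nm read. Each value is the mean of at least four samples.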

Data set [4] can be described thus: Solubility in the PBS buffer at 1 mg/mL; Good solubility. Format: physicochemical.
Data set [5] addresses T1, Receptor tyrosine-protein kinase erbB-2. In words: Dissociation constant for peptide inhibitor binding to HER2 receptor. Put shortly: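 Surface plasmon resonance at 25 °C. Recombinant HER2 ectodomain–human IgG Fc fusion was amine-coupled to the sensor chip to 3500 RU. A blank reference surface was subtracted. Peptides were injected at variable concentrations at 20 µL/min, with 240 s association and 300 s dissociation. Signals were buffer-subtracted and fitted to a pseudo-first-order model, and KD was taken as koff/kon.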

T1 sequence (P04626 whole entry, the tested form may be a part): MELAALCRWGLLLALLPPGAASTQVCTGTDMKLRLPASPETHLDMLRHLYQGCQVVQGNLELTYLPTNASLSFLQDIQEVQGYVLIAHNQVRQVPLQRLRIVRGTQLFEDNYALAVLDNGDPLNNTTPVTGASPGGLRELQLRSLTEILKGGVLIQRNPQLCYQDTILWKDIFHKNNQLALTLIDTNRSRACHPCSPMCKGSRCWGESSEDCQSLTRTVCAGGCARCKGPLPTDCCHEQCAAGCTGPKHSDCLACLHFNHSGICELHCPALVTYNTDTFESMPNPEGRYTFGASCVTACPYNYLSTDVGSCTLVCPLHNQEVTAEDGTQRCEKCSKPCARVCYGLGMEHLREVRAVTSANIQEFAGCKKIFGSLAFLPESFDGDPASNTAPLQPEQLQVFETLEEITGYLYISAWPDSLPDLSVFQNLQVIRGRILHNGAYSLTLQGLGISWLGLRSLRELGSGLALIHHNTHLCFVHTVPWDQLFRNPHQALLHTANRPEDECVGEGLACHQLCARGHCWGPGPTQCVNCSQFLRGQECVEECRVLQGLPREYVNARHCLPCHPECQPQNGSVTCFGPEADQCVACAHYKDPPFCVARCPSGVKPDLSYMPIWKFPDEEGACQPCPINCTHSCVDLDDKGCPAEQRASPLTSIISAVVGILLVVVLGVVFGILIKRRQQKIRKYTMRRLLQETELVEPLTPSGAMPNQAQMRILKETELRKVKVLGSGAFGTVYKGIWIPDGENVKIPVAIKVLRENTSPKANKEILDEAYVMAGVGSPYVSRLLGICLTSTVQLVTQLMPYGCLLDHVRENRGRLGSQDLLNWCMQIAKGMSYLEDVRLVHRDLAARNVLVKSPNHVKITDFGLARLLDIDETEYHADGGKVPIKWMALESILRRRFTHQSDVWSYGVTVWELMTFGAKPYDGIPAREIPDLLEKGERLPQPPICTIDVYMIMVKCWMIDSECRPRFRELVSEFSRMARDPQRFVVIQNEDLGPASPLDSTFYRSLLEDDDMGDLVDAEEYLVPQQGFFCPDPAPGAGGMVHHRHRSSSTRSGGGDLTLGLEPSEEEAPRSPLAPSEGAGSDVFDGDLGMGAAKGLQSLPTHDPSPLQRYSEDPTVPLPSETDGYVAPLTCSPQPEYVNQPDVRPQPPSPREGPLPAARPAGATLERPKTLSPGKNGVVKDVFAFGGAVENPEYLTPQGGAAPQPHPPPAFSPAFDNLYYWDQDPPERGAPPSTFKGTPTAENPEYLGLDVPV

On to `CSCC[C@H](NC(=O)[C@H](Cc1ccc(O)cc1)NC(=O)[C@@H]1CSSC[C@H](NC(=O)[C@@H](N)Cc2ccc(O)cc2)C(=O)N[C@@H](CC(=O)O)C(=O)NCC(=O)N[C@@H](Cc2ccccc2)C(=O)N[C@@H](Cc2ccc(O)cc2)C(=O)N[C@@H](C)C(=O)N1)C(=O)N[C@@H](CC(=O)O)C(=O)N[C@H](C(N)=O)C(C)C`, for which, in data set [1], the k off is 0.000294 s⁻¹ and the k on amounted to 1960 M⁻¹ s⁻¹. Further, in data set [2], the S result is “Insoluble”. Further, the Inhibition in data set [3] was found to be 59.6%.
In the case of `CSCC[C@H](NC(=O)[C@@H](Cc1ccc(O)cc1)NC(=O)[C@@H]1CSSC[C@H](NC(=O)[C@H](N)Cc2ccccc2)C(=O)N[C@@H](CC(=O)O)C(=O)NCC(=O)N[C@@H](Cc2ccccc2)C(=O)N[C@@H](Cc2ccc(O)cc2)C(=O)N[C@@H](C)C(=O)N1)C(=O)N[C@@H](CC(=O)O)C(=O)N[C@H](C(N)=O)C(C)C`, the S result in data set [4] was “Soluble”. In data set [1], this compound showed a k off of 0.000603 s⁻¹ and a k on of 1720 M⁻¹ s⁻¹.
In data set [1], `CSCC[C@H](NC(=O)[C@H](Cc1ccc(O)cc1)NC(=O)[C@@H]1CSSC[C@H](NC(=O)[C@@H](N)Cc2ccccc2)C(=O)N[C@@H](CC(=O)O)C(=O)NCC(=O)N[C@@H](Cc2ccccc2)C(=O)N[C@@H](Cc2ccc(O)cc2)C(=O)N[C@@H](C)C(=O)N1)C(=O)N[C@@H](CC(=O)O)C(=O)N[C@H](C(N)=O)C(C)C` displayed a k off of 0.000453 s⁻¹ and a k on of 1410 M⁻¹ s⁻¹. In data set [2], the S result is “Insoluble”. The compound also gave an Inhibition in data set [3] of 35.5%.
Turning to `CC(C)[C@H](NC(=O)[C@H](CC(=O)O)NC(=O)[C@H](CCCCN)NC(=O)[C@H](Cc1ccc(O)cc1)NC(=O)[C@@H]1CSSC[C@H](NC(=O)[C@@H](N)Cc2ccccc2)C(=O)N[C@@H](CC(=O)O)C(=O)NCC(=O)N[C@@H](Cc2ccccc2)C(=O)N[C@@H](Cc2ccc(O)cc2)C(=O)N[C@@H](C)C(=O)N1)C(=O)O` (H-FCDGFYACYKDV-OH; disulfide 2-8), in data set [4], the S result is “Soluble”. Further, in data set [1], the k off was 0.00125 s⁻¹ and the k on stood at 219 M⁻¹ s⁻¹. Besides, the Inhibition in data set [3] came out at 8.4%.
Consider `CSCC[C@H](NC(=O)[C@H](Cc1ccc(O)cc1)NC(=O)[C@@H]1CSSC[C@H](NC(=O)[C@@H](N)Cc2ccccc2)C(=O)N[C@@H](CC(=O)O)C(=O)NCC(=O)N[C@@H](Cc2ccccc2)C(=O)N[C@@H](Cc2ccc(O)cc2)C(=O)N[C@@H](C)C(=O)N1)C(=O)N[C@@H](CC(=O)O)C(=O)N[C@H](C(=O)N[C@@H](CCCCN)C(N)=O)C(C)C` (H-FCDGFYACYMDVK-NH2; disulfide 2-8), for which, in data set [1], the k off was determined as 0.000512 s⁻¹ and the k on amounted to 617 M⁻¹ s⁻¹. Moreover, in data set [2], the S result is listed as “Insoluble”.
Consider `CSCC[C@H](NC(=O)[C@H](Cc1ccc(O)cc1)NC(=O)[C@@H]1CSSC[C@H](NC(=O)[C@@H](N)Cc2ccccc2)C(=O)NCC(=O)N[C@@H](CC(=O)O)C(=O)NCC(=O)N[C@@H](Cc2ccccc2)C(=O)N[C@@H](Cc2ccc(O)cc2)C(=O)N[C@@H](C)C(=O)N1)C(=O)N[C@@H](CC(=O)O)C(=O)N[C@H](C(=O)O)C(C)C` (H-FCGDGFYACYMDV-OH; disulfide 2-9), for which the S result in data set [4] is recorded as “Soluble”. In data set [1], this compound gave a k off of 0.000701 s⁻¹ and a k on of 922 M⁻¹ s⁻¹. Besides, the Inhibition in data set [3] was 18.4%.
As to `CSCC[C@H](NC(=O)[C@H](Cc1ccc(O)cc1)NC(=O)[C@@H]1CSSC[C@H](NC(=O)[C@H](Cc2ccccc2)NC(=O)CN)C(=O)N[C@@H](CC(=O)O)C(=O)NCC(=O)N[C@@H](Cc2ccccc2)C(=O)N[C@@H](Cc2ccc(O)cc2)C(=O)N[C@@H](C)C(=O)N1)C(=O)N[C@@H](CC(=O)O)C(=O)N[C@H](C(=O)O)C(C)C` (H-GFCDGFYACYMDV-OH; disulfide 3-9), the S result in data set [4] is given as “Soluble”. For the same compound, in data set [1], the k off is 0.000808 s⁻¹ and the k on is 1110 M⁻¹ s⁻¹.
In the case of `CSCC[C@H](NC(=O)[C@H](Cc1ccc(O)cc1)NC(=O)[C@@H]1CSSC[C@H](NC(=O)[C@@H](N)Cc2ccccc2)C(=O)N[C@@H](CC(=O)O)C(=O)NCC(=O)N[C@@H](Cc2ccccc2)C(=O)N[C@@H](Cc2ccc(O)cc2)C(=O)N[C@@H](C)C(=O)N1)C(=O)N[C@@H](CC(=O)O)C(=O)N[C@H](C(=O)O)C(C)C` (stereo in doubt; 2) [listing 1 of 2 here], the S entry in data set [2] was “Insoluble”. In addition, the Inhibition in data set [3] is 22.3%.
In data set [1], `CSCC[C@H](NC(=O)[C@H](Cc1ccc(O)cc1)NC(=O)[C@@H]1CSSC[C@H](NC(=O)[C@@H](N)Cc2ccccc2)C(=O)N[C@@H](CC(=O)O)C(=O)NCC(=O)N[C@@H](Cc2ccccc2)C(=O)N[C@@H](Cc2ccc(O)cc2)C(=O)N[C@@H](C)C(=O)N1)C(=O)N[C@@H](CC(=O)O)C(=O)N[C@H](C(=O)O)C(C)C` (stereo in doubt; 2) [listing 2 of 2 here] registered a k off of 0.000643 s⁻¹ and a k on of 990 M⁻¹ s⁻¹.
In data set [5], `CSCC[C@H](NC(=O)[C@H](Cc1ccc(O)cc1)NC(=O)[C@@H]1CSSC[C@H](NC(=O)[C@@H](N)Cc2ccccc2)C(=O)N[C@@H](CC(=O)O)C(=O)NCC(=O)N[C@@H](Cc2ccccc2)C(=O)N[C@@H](Cc2ccc(O)cc2)C(=O)N[C@@H](C)C(=O)N1)C(=O)N[C@@H](CC(=O)O)C(=O)N[C@H](C(=O)O)C(C)C` (stereo in doubt; 9) [listing 1 of 2 here] came in with a Kd of 3.56 µM.
On to `CSCC[C@H](NC(=O)[C@H](Cc1ccc(O)cc1)NC(=O)[C@@H]1CSSC[C@H](NC(=O)[C@@H](N)Cc2ccccc2)C(=O)N[C@@H](CC(=O)O)C(=O)NCC(=O)N[C@@H](Cc2ccccc2)C(=O)N[C@@H](Cc2ccc(O)cc2)C(=O)N[C@@H](C)C(=O)N1)C(=O)N[C@@H](CC(=O)O)C(=O)N[C@H](C(=O)O)C(C)C` (stereo in doubt; 9) [listing 2 of 2 here], for which, in data set [1], the k off worked out at 0.00106 s⁻¹ and the k on turned out to be 298 M⁻¹ s⁻¹.
